Assay results reported in ChEMBL document CHEMBL3046367, “Potent and specific bactericidal effect of juglone (5-hydroxy-1,4-naphthoquinone) on the fire blight pathogen Erwinia amylovora” (J Agric Food Chem, 2012).
≈ marks a conversion by molar mass, not a printed value. Calls of active or inactive are those of the source. The rule behind the calls is not given here.

Columns and labels:
[1] = system: Erwinia amylovora; test: Bactericidal activity against Erwinia amylovora 295/93 assessed as growth inhibition in King's B full medium measured at pH 7.2 after overnight incubation by suspension culture assay; type: functional
Outline: (§1)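 Growth inhibition in suspension culture in King's B medium (peptone, K2HPO4, MgSO4, glycerol; pH 7.2). Overnight culture diluted to OD600 0.2, compound added from stocks in ethanol or DMSO (up to 5% v/v) beside solvent controls; 28 °C, 200 rpm; OD600 read at 0–8 h every 2 h and at 15 or 24 h. MIC = lowest concentration giving complete growth inhibition after overnight incubation; at least triplicate.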

[2] = system: Erwinia amylovora; test: Bactericidal activity against Erwinia amylovora bv.4 assessed as growth inhibition after 10 min; type: functional; details: bv.4, 10 min
[3] = system: Erwinia amylovora; test: Bactericidal activity against Erwinia amylovora 295/93 assessed as growth inhibition applied as spray solution; type: functional, organism-based
[4] = system: Erwinia amylovora; test: Bactericidal activity against Erwinia amylovora 295/93 assessed as colony growth inhibition at 25 uM at pH 4.5 by plating assay in presence of 0.5 mg/l mushroom tyrosinase; type: functional, organism-based
[5] = Activity of Agaricus bisporus (mushroom) tyrosinase assessed as drug oxidation by photometric analysis; type: ADME
[6] = system: Erwinia amylovora; test: Bactericidal activity against Erwinia amylovora 295/93 assessed as colony growth inhibition at 25 uM at pH 7.2 by plating assay in presence of 0.5 mg/l mushroom tyrosinase; type: functional, organism-based
[7] = system: Erwinia amylovora; test: Bactericidal activity against Erwinia amylovora 295/93 assessed as growth inhibition at 10 uM preincubated for 1 hr with visible light by suspension culture assay; type: functional, organism-based
Outline: (§2)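 1 mM stock in ethanol exposed for 1 h to bright sunlight (UV plus visible) or to sunlight behind a UV-blocking glass screen; dark-kept solution as control. Added at nominal 10 μM to growing E. amylovora suspension cultures; growth followed by OD600.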

[8] = system: Erwinia amylovora; test: Bactericidal activity against Erwinia amylovora 295/93 assessed as growth inhibition at 10 uM preincubated for 1 hr with UV/visible light by suspension culture assay; type: functional, organism-based; outline: as §2
[9] = system: Erwinia amylovora; test: Bactericidal activity against mixture of two strains of Erwinia amylovora 295/93 and 763 inoculated in Malus x domestica cv. Gala flowers assessed as prevention of infection at 0.01 mM applied two times at 2 hr after bacterial exposure measured after 8 to 10 days by In vitro flower inoculation assay; type: functional, 295/93/763
Outline: (§3)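 Gala flowers (balloon stage, from greenhouse-forced potted trees) opened on 10% sucrose at 28 °C for 24 h, in series of 20. Each inoculated with 1 μL of a 1×10^7 CFU/mL mix of strains 295/93 and 763 on the styles. After 2 h, sprayed twice with 150 μL; water as negative control. Kept at 70% humidity and 22 °C, with a water-plus-fungicide spray at day 2. Infected flowers per series scored at 8–10 days; assay valid only if water controls reached ≥50% infection.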

[10] = system: Erwinia amylovora; test: Bactericidal activity against 2x10^8 CFU/mL Erwinia amylovora 295/93 cells assessed as late restarting of growth from surviving cells at <10 uM by suspension culture assay; type: functional, organism-based
[11] = system: Erwinia amylovora; test: Bactericidal activity against Erwinia amylovora 295/93 at 10 uM after 30 min; type: functional, organism-based
Outline: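 Bactericidal versus bacteriostatic test: about 10^5 E. amylovora cells in suspension culture exposed to 10 μM for 30 min, then plated on King's B medium to check for surviving colonies.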

[12] = system: Escherichia coli; test: Bactericidal activity against Escherichia coli assessed as growth inhibition at pH 7.2 by suspension culture assay; type: functional; outline: as §1
[13] = system: Pseudomonas fluorescens; test: Bactericidal activity against Pseudomonas fluorescens A506 assessed as growth inhibition at pH 7.2 by suspension culture assay; type: functional; outline: as §1
[14] = system: Bacillus subtilis; test: Bactericidal activity against Bacillus subtilis NCTC 10315 assessed as growth inhibition at pH 7.2 by suspension culture assay; type: functional; outline: as §1
[15] = system: Pectobacterium carotovorum; test: Bactericidal activity against Pectobacterium carotovorum NCPB 312 assessed as growth inhibition at pH 7.2 by suspension culture assay; type: functional; outline: as §1
[16] = system: Erwinia piriflorinigrans; test: Bactericidal activity against Erwinia piriflorinigrans 5888 assessed as growth inhibition at pH 7.2 by suspension culture assay; type: functional; outline: as §1
[17] = system: Pantoea agglomerans; test: Bactericidal activity against Pantoea agglomerans 599 assessed as growth inhibition at pH 7.2 by suspension culture assay; type: functional; outline: as §1
[18] = system: Erwinia billingiae; test: Bactericidal activity against Erwinia billingiae 6830 assessed as growth inhibition at pH 7.2 by suspension culture assay; type: functional; outline: as §1
[19] = system: Erwinia amylovora; test: Bactericidal activity against Erwinia amylovora 385R assessed as growth inhibition at pH 7.2 by suspension culture assay; type: functional; outline: as §1
[20] = system: Erwinia amylovora; test: Bactericidal activity against Erwinia amylovora 363 assessed as growth inhibition at pH 7.2 by suspension culture assay; type: functional; outline: as §1
[21] = system: Erwinia amylovora; test: Bactericidal activity against Erwinia amylovora 237R assessed as growth inhibition at pH 7.2 by suspension culture assay; type: functional; outline: as §1
[22] = system: Erwinia amylovora; test: Bactericidal activity against Erwinia amylovora 295/93 assessed as inhibition of bacterial growth under infection conditions in hrp gene expression inducing medium at pH 7.0 after overnight incubation by suspension culture assay; type: functional
Outline: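 E. amylovora 295/93 started at OD600 0.2, 28 °C with shaking, OD600 followed. MIC = lowest concentration completely inhibiting growth after overnight incubation, beside solvent controls.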

[23] = system: Erwinia amylovora; test: Bactericidal activity against Erwinia amylovora 295/93 assessed as growth inhibition at pH 4.5 after overnight incubation by suspension culture assay; type: functional
Outline: (§4)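 E. amylovora 295/93 grown in King's B medium brought to pH values between 4 and 8 with 1 M HCl or NaOH before sterilisation. Culture set to OD600 0.2, 28 °C, 200 rpm, OD600 monitored over time; solvent controls run in parallel.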

[24] = system: Erwinia amylovora; test: Bactericidal activity against Erwinia amylovora 295/93 assessed as growth inhibition at 2.5 uM at pH 4.0 to 8.0 by suspension culture assay; type: functional, organism-based; outline: as §4
[25] = system: Erwinia tasmaniensis; test: Bactericidal activity against Erwinia tasmaniensis 37/10 assessed as growth inhibition at pH 7.2 by suspension culture assay; type: functional; outline: as §1
[26] = system: Erwinia pyrifoliae; test: Bactericidal activity against Erwinia pyrifoliae 4171 assessed as growth inhibition at pH 7.2 by suspension culture assay; type: functional; outline: as §1
[27] = system: Erwinia amylovora; test: Bactericidal activity against Erwinia amylovora 894 assessed as growth inhibition at pH 7.2 by suspension culture assay; type: functional; outline: as §1
[28] = system: Erwinia amylovora; test: Bactericidal activity against Erwinia amylovora 893 assessed as growth inhibition at pH 7.2 by suspension culture assay; type: functional; outline: as §1
[29] = system: Erwinia amylovora; test: Bactericidal activity against Erwinia amylovora 872 assessed as growth inhibition at pH 7.2 by suspension culture assay; type: functional; outline: as §1
[30] = system: Erwinia amylovora; test: Bactericidal activity against Erwinia amylovora 871 assessed as growth inhibition at pH 7.2 by suspension culture assay; type: functional; outline: as §1
[31] = system: Erwinia amylovora; test: Bactericidal activity against Erwinia amylovora 846 assessed as growth inhibition at pH 7.2 by suspension culture assay; type: functional; outline: as §1
[32] = system: Erwinia amylovora; test: Bactericidal activity against Erwinia amylovora 797 assessed as growth inhibition at pH 7.2 by suspension culture assay; type: functional; outline: as §1
[33] = system: Erwinia amylovora; test: Bactericidal activity against Erwinia amylovora 793 assessed as growth inhibition at pH 7.2 by suspension culture assay; type: functional; outline: as §1
[34] = system: Erwinia amylovora; test: Bactericidal activity against Erwinia amylovora 792 assessed as growth inhibition at pH 7.2 by suspension culture assay; type: functional; outline: as §1
[35] = system: Erwinia amylovora; test: Bactericidal activity against Erwinia amylovora 782 assessed as growth inhibition at pH 7.2 by suspension culture assay; type: functional; outline: as §1
[36] = system: Erwinia amylovora; test: Bactericidal activity against Erwinia amylovora 657 assessed as growth inhibition at pH 7.2 by suspension culture assay; type: functional; outline: as §1
[37] = system: Erwinia amylovora; test: Bactericidal activity against Erwinia amylovora 627 assessed as growth inhibition at pH 7.2 by suspension culture assay; type: functional; outline: as §1
[38] = system: Erwinia amylovora; test: Bactericidal activity against Erwinia amylovora 562 assessed as growth inhibition at pH 7.2 by suspension culture assay; type: functional; outline: as §1
[39] = system: Erwinia amylovora; test: Bactericidal activity against Erwinia amylovora 513 assessed as growth inhibition at pH 7.2 by suspension culture assay; type: functional; outline: as §1
[40] = system: Erwinia amylovora; test: Bactericidal activity against mixture of two strains of Erwinia amylovora 295/93 and 763 inoculated in Malus x domestica cv. Gala flowers assessed as prevention of infection at 0.06% applied two times at 2 hr after bacterial exposure measured after 8 to 10 days by In vitro flower inoculation assay; type: functional, 295/93/763; outline: as §3

## CC1=C(C)C(=O)C(C)=C(C)C1=O
[1]
  MIC: inactive

## COc1cc(O)c2c(c1)C(=O)c1cc(C)cc(O)c1C2=O
[1]
  MIC: inactive

## Cc1cc(O)c2c(c1)C(=O)c1cc(O)cc(O)c1C2=O
[1]
  MIC: inactive

## Cc1cc(O)c2c(c1)C(=O)c1cccc(O)c1C2=O
[1]
  MIC: inactive

## O=C(O)c1cc(O)c2c(c1)C(=O)c1cccc(O)c1C2=O
[1]
  MIC: inactive

## O=C1C(O)=C(C2=C(O)C(=O)c3ccccc3C2=O)C(=O)c2ccccc21
[1]
  MIC: inactive

## O=C1c2cccc(O)c2C(=O)c2c(O)cc(CO)cc21
[1]
  MIC: inactive

## O=C1c2ccccc2C(=O)c2c1cc(S(=O)(=O)O)c(O)c2O
[1]
  MIC: inactive

## O=C1c2ccccc2C(=O)c2c1ccc(O)c2O
[1]
  MIC: inactive

## O=C1c2ccccc2C(=O)c2ccccc21
[1]
  MIC: inactive

## O=C1C=CC(=O)C=C1 [BENZOQUINONE]
[2]
  MIC: 10 µM (≈ 1.08 µg/mL)
[1]
  MIC: 100 µM (≈ 10.8 µg/mL)

## O=C1C=CC(=O)c2c(O)cccc21 [JUGLONE]
[3]
  growth inhibition (GI): Active
[4]
  growth inhibition (GI): Active
[5]
  Activity: Active
[6]
  growth inhibition (GI): inactive
[7]
  growth inhibition (GI): Active
[8]
  growth inhibition (GI): inactive
[9]
  Efficacy: 67%
[10]
  Activity: Active
[11]
  Activity: Active
[12]
  MIC: 1000 µM (≈ 174 µg/mL)
[13]
  MIC: > 1000 µM
[14]
  MIC: 50 µM (≈ 8.71 µg/mL)
[15]
  MIC: 500 µM (≈ 87.1 µg/mL)
[16]
  MIC: 500 µM (≈ 87.1 µg/mL)
[17]
  MIC: 500 µM (≈ 87.1 µg/mL)
[18]
  MIC: 1000 µM (≈ 174 µg/mL)
[19]
  MIC: 10 µM (≈ 1.74 µg/mL)
[20]
  MIC: 20 µM (≈ 3.48 µg/mL)
[21]
  MIC: 10 µM (≈ 1.74 µg/mL)
[22]
  MIC: 5 µM (≈ 0.871 µg/mL)
[23]
  MIC: 2.5 µM (≈ 0.435 µg/mL)
[24]
  growth inhibition (GI): inactive
[1]
  MIC: 10 µM (≈ 1.74 µg/mL)
[25]
  MIC: 500 µM (≈ 87.1 µg/mL)
[26]
  MIC: 20 µM (≈ 3.48 µg/mL)
[27]
  MIC: 10 µM (≈ 1.74 µg/mL)
[28]
  MIC: 10 µM (≈ 1.74 µg/mL)
[29]
  MIC: 20 µM (≈ 3.48 µg/mL)
[30]
  MIC: 10 µM (≈ 1.74 µg/mL)
[31]
  MIC: 20 µM (≈ 3.48 µg/mL)
[32]
  MIC: 20 µM (≈ 3.48 µg/mL)
[33]
  MIC: 10 µM (≈ 1.74 µg/mL)
[34]
  MIC: 10 µM (≈ 1.74 µg/mL)
[35]
  MIC: 10 µM (≈ 1.74 µg/mL)
[36]
  MIC: 10 µM (≈ 1.74 µg/mL)
[37]
  MIC: 20 µM (≈ 3.48 µg/mL)
[38]
  MIC: 10 µM (≈ 1.74 µg/mL)
[39]
  MIC: 10 µM (≈ 1.74 µg/mL)

## O=C1C=C(O)C(=O)c2ccccc21 [LAWSONE]
[1]
  MIC: 2500 µM (≈ 435 µg/mL)

## CC1=CC(=O)c2ccccc2C1=O [MENADIONE]
[1]
  MIC: 250 µM (≈ 43 µg/mL)

## O=C1C=CC(=O)c2c(O)ccc(O)c21 [NAPHTHAZALIN]
[1]
  MIC: 10 µM (≈ 1.9 µg/mL)

## CC1=CC(=O)c2c(O)cccc2C1=O [PLUMBAGIN]
[1]
  MIC: 100 µM (≈ 18.8 µg/mL)

## CC(C)=CC[C@@H](O)C1=CC(=O)c2c(O)ccc(O)c2C1=O [SHIKONIN]
[1]
  MIC: 100 µM (≈ 28.8 µg/mL)

## CN[C@@H]1[C@H](O[C@H]2[C@H](O[C@H]3[C@H](O)[C@@H](O)[C@H](N=C(N)N)[C@@H](O)[C@@H]3N=C(N)N)O[C@@H](C)[C@]2(O)C=O)O[C@@H](CO)[C@H](O)[C@H]1O [STREPTOMYCIN]
[40]
  Efficacy: 75%
[1]
  MIC: 10 µM (≈ 5.82 µg/mL)
